Reference: paper PMC9337217 (Pharmacology Research & Perspectives, 2022)
Blank lines part the entries; values can stand above or below the compound they belong to. No end group written: not given here.

Experiments:
human NK1 receptor [1] = target: T1, human NK1 receptor (Homo sapiens, UniProt P25103); test: NK1R antagonist block of SP‐induced Ca2+ mobilization in HEK‐NK1R cells; assay type: cell-based; conditions: antagonist 100 nM, 2 min pre‐incubation; n = 5
Procedure, shortened: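 HEK-293 cells stably expressing human NK1R, grown in IMDM/10% FBS with hygromycin. Loaded with 4 μM Fura-2 AM (60–90 min, 37°C), 100 000 cells/well. After a 30-s baseline, antagonist or DMSO vehicle is added for 2 min, then the stimulus. Ratiometric Ca2+ (340/380 nm) is read over 4 min at 37°C. Paired t-test.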

LAD2 human mast cells [2] = conditions: cited from earlier work
LAD2 human mast cells [3] = conditions: cited from earlier work; remark: listed apart in the source
LAD2 human mast cells [4] = test: CCL2 release by LAD2 mast cells; assay type: cell-based; conditions: 24 h
MRGPRX2 = target: T2, MRGPRX2 (Homo sapiens, UniProt Q96LB1); test: Antagonism of SP activation of MRGPRX2; assay type: cell-based; conditions: pilot studies, results not shown
T2 sequence (Q96LB1 1-330): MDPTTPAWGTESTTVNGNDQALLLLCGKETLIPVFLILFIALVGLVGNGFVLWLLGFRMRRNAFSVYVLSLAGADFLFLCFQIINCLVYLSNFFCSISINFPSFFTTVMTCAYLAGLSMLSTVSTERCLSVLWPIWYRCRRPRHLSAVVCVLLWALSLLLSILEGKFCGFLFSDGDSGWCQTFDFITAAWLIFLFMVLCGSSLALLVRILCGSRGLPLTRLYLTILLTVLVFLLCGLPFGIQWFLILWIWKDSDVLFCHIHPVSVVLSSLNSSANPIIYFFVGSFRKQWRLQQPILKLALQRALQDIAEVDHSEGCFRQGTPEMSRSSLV

human NK1 receptor [5] = target: T1, human NK1 receptor; test: Ca2+ mobilization in HEK‐NK1R cells; assay type: cell-based; conditions: even at high concentrations
LAD2 human mast cells [6] = test: Ca2+ mobilization in LAD2 cells; assay type: cell-based; conditions: Fura‐2
Procedure, shortened: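 IgE-sensitized LAD2 cells (JW8 conditioned medium, 48 h), wild-type or MRGPRX2-knockdown, washed in HANKS buffer with 1 mM probenecid. Loaded with 2 μM Fura-2 AM for 60–90 min at 37°C, then plated at 60 000 cells/well. Test compound is injected after a 30-s baseline and the 340/380 nm ratio (510 nm emission) is recorded for 6 min at 37°C. Peak ratios are taken across a concentration range.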

LAD2 human mast cells [7] = test: LAD2 cell degranulation; assay type: cell-based; conditions: β‐hexosaminidase release
Procedure, shortened: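 IgE-sensitized LAD2 cells (wild-type or MRGPRX2-knockdown) in HANKS buffer pH 7.4, 35 000 cells/well, exposed to a concentration range for 30 min at 37°C. Supernatant is incubated with 4 mM p-NAG (pH 4.5) for 90 min at 37°C, quenched with glycine pH 10.7, and read at 405 nm. Release is expressed as % of Triton X-100 (0.1%) lysate total, minus spontaneous release.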

T1 sequence (P25103 whole entry): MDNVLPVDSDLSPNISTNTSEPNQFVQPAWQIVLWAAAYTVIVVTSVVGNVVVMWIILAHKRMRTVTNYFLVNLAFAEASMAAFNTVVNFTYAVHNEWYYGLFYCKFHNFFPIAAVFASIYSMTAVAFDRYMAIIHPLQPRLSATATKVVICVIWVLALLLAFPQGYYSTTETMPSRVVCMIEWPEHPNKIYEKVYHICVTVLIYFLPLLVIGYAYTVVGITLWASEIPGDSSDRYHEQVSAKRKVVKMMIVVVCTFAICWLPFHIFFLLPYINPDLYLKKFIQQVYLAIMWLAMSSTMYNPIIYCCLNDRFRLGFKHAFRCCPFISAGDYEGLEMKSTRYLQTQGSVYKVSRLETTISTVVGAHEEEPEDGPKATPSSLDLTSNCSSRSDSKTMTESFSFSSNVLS

effect of antagonist pretreatment on SP responses in HEK‐NK1R cells (human NK1 receptor [1]): effectively blocked SP responses
Compound: COc1ccc(-n2nnnc2C(F)(F)F)cc1CN[C@H]1CCCN[C@H]1c1ccccc1 [GR205171, vofopitant]

Compound: C=CC[N+]1([C@H]2C[C@H]3[C@@H]4CC[C@H]5C[C@H](O)[C@@H](N6CCOCC6)C[C@]5(C)[C@H]4CC[C@]3(C)[C@H]2OC(C)=O)CCCC1 [rocuronium]
Ca^2+ mobilization in LAD2 cells, in words (LAD2 human mast cells [2]): shows a mobilization of Ca^2+ | degranulation in LAD2 cells, in words (LAD2 human mast cells [3]): without triggering concomitant degranulation

activation of NK1R (Ca^2+ mobilization), in words (human NK1 receptor [5]): failed to induce significant activation
Compound: SP(1–7)‐COOH: C‐terminally truncated in vivo metabolite of SP, residues 1–7, free acid (RPKPQQF-OH; UniProt P20366 58-64, looked up, fragment)
CCL2 cytokine release from LAD2 cells, in words (LAD2 human mast cells [4]): minimal and comparable to spontaneous release | antagonism of SP activation of MRGPRX2 (MRGPRX2): not been able to demonstrate any antagonism | LAD2 Ca^2+ mobilization, in words (LAD2 human mast cells [6]): failed to produce cellular activation | LAD2 degranulation, in words (LAD2 human mast cells [7]): failed to produce cellular activation
